Vmax, Km and Substrate efficiency data for six molecules are collected here from ChEMBL document CHEMBL1121798, “Puromycin analogues. Effect of aryl-substituted puromycin analogues on the ribosomal peptidyltransferase reaction” (J Med Chem, 1981).

Structures are written as SMILES. Active and inactive are the calls of the source. The rule behind the calls is not given here.

Experiment [1] concerns Escherichia coli. Nature of the experiment: Vmax in the peptidyltransferase reaction. The experiment is classed as functional. Put shortly: (§1)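 E. coli ribosomes (washed, 2.78 A260 units) loaded with Ac[14C]Phe-tRNA (21 pmol) in 100 mM Tris-Cl pH 7.5, 100 mM NH4Cl, 15 mM Mg(OAc)2, 0.65 mM DTT, 1.2 mM GTP, FWR, poly(U), 28 °C for 8 min. Analogue then added as acceptor. Radiolabelled product counted and blank-corrected. Duplicates at five substrate concentrations. Km/Vmax from double-reciprocal plots by Wilkinson analysis.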

The test system of experiment [2] is Escherichia coli. Put plainly: Michaelis constant (Km) in the peptidyltransferase reaction. The experiment is classed as functional. Put shortly: as §1
Experiment [3] relates to Escherichia coli. Put plainly: Compound was evaluated for the substrate activity in the peptidyltransferase reaction of Escherichia coli ribosomes.
Experiment [4] relates to Escherichia coli. Nature of the experiment: Michaelis constant (Km) in the peptidyltransferase reaction; Inactive. The class given is functional. The method in brief:
as §1

As to `CN(C)c1ncnc2c1ncn2C1OC(CO)C(NC(=O)C(N)Cc2ccc([N+](=O)[O-])cc2)C1O` (stereo unspecified), the Vmax (usually the top rate of the reaction or transport when substrate is in excess) in experiment [1] stood at 0.39 pmol/min. Moreover, the Km (in general, the concentration of substrate that gives half-maximal velocity) in experiment [2] turned out to be 255 µM. The Substrate efficiency in experiment [3] is 20.7%.

For `CCCC(=O)Nc1ccc(CC(N)C(=O)NC2C(CO)OC(n3cnc4c(N(C)C)ncnc43)C2O)cc1` (stereo unspecified), in experiment [1], the Vmax came to 0.53 pmol/min. The Km in experiment [2] amounted to 367 µM. The same molecule had a Substrate efficiency in experiment [3] of 19.5%.

Take `CN(C)c1ncnc2c1ncn2C1OC(CO)C(NC(=O)C(N)Cc2ccc(NC(=O)CBr)cc2)C1O` (stereo unspecified): the Km entry in experiment [4] was “inactive”.

In the case of `CN(C)c1ncnc2c1ncn2C1OC(CO)C(NC(=O)C(N)Cc2ccc(N)cc2)C1O` (stereo unspecified), the Vmax in experiment [1] was determined as 0.79 pmol/min. The Km in experiment [2] was determined as 120 µM. In experiment [3], this molecule yielded a Substrate efficiency of 89%.

As for `COc1ccc(C[C@H](N)C(=O)N[C@H]2[C@@H](O)[C@H](n3cnc4c(N(C)C)ncnc43)O[C@@H]2CO)cc1`, in experiment [1], the Vmax is 0.99 pmol/min. Besides, the Michaelis constant (Km) in experiment [2] came to 134 µM. For the same molecule, in experiment [3], the Substrate efficiency worked out at 100%.

Turning to `CC(=O)Nc1ccc(CC(N)C(=O)NC2C(CO)OC(n3cnc4c(N(C)C)ncnc43)C2O)cc1` (stereo unspecified), the Vmax in experiment [1] amounted to 0.45 pmol/min. In addition, the Km in experiment [2] was found to be 256 µM. Moreover, the Substrate efficiency in experiment [3] was 23.7%.
